In the library only some 2% were active in any assay of this set; here they are far more common.
FXN GAA850 act: activators of GAA850 frataxin (FXN) promoter; HEK293 lucGAA850 FXN promoter luciferase reporter, 24 h; percent of 10 µM SAHA response; activation, % at 6 µM; 360,000 tested, 0.56% active;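 active = activation above the average of all compounds screened plus 3 SD, cutoff fixed separately per campaign, cut at about 7.5% in these data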;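 note: 0% = DMSO wells and 100% = 10 µM SAHA wells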
APJ antagonist: blocks the human apelin receptor APJ. P35414. inhibition, % at 20 µM. CHO-K1 APJ beta-arrestin complementation, luminescence. AID 2521. 330,000 tested, 0.32% active;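 active = inhibition above about 40% at 20 µM, limit read from the data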;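 note: cells challenged with 10 nM apelin-13 agonist together with compound; plate controls were apelin-13 plus DMSO wells for no effect and DMSO wells lacking apelin-13 for full effect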
Target sequence (P35414 whole entry, looked up): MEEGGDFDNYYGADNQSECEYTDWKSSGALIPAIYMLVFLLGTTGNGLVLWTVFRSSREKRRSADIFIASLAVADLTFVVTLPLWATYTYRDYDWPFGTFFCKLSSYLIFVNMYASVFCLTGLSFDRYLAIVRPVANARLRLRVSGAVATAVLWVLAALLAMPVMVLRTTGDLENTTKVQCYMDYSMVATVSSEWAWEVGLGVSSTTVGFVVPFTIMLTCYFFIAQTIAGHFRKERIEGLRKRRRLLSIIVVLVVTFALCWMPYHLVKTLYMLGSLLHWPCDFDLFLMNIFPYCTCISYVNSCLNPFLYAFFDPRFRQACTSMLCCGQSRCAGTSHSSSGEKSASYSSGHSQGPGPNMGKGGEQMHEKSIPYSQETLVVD
CXCR6 block: blocks human CXCR6 beta-arrestin recruitment | CHO-K1 PathHunter CXCR6 beta-arrestin, luminescence | inhibition, % at 20 µM | 360,000 tested, 0.36% active; in the data active = inhibition above about 34%, passing the limit was not always enough;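 note: antagonist mode with CXCL16 agonist at 10 nM final; 0% = 10 nM CXCL16 with DMSO and 100% = unstimulated wells without agonist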
Target sequence (O00574 whole entry, looked up): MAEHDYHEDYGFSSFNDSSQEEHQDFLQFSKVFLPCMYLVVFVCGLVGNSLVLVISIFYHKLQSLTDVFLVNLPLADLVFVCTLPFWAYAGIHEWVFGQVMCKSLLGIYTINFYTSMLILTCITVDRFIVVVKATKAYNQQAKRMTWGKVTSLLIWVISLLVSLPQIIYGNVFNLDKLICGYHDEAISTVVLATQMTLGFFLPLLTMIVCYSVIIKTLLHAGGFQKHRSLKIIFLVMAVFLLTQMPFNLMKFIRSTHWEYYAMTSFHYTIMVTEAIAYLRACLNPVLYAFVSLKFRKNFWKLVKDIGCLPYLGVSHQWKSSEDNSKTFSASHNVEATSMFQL
CCR6 antagonist: CCR6 (human) receptor antagonism | P51684 | 340,000 tested, 0.49% active | inhibition, % at 20 µM | CHO-K1 CCR6 PathHunter beta-arrestin, luminescence, CCL20-stimulated;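 active = compounds whose inhibition of the agonist-driven luminescence signal at 20 µM reaches about 50%, limit read from the data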;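 note: cells stimulated with CCL20 at 14 nM final; plate controls were DMSO with CCL20 for no effect and DMSO without agonist for full effect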
APJ agonist: activates the human apelin receptor APJ | P35414 | CHO-K1 APJ PathHunter beta-arrestin, luminescence; 0% DMSO wells, 100% apelin | activation, % at 20 µM | 330,000 tested, 0.11% active | AID 2520;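 active = activation more than six SD over the plate average, tested at 20 µM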;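 note: 0% = DMSO alone and 100% = apelin-13 at 10 nM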
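Assay system: CHO-K1 cells stably expressing ProLink-tagged human APJ and arrestin–beta-gal acceptor. Compound dosing: 20 µM single point, 1% DMSO. Times: 16-18 h seeding, 90 min dark compound exposure, 60 min detection. Detection: beta-gal luminescence. Evaluation: APJ–arrestin association signal. Controls: negative DMSO alone, positive Apelin-13 at 10 nM.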
EBI2 antag: EBI2 (human) antagonism; P32249; EBI2 beta-arrestin recruitment, luminescence, 7a,25-OHC stimulated; inhibition, % at 5 µM; 360,000 tested, 0.81% active; AID 651636; in the data active = inhibition above about 38%;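 note: enzyme fragment complementation signal reports receptor beta-arrestin coupling in cells; 0% = agonist plus DMSO wells and 100% = wells without agonist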
GAA30 counter: activates GAA30 frataxin promoter, counter-screen for GAA850 activators; shares compounds with FXN GAA850 act; HEK293 lucGAA30 FXN promoter luciferase, 24 h; DMSO = 0%, 5 µM ipriflavone = 100%; activation, % at 6 µM; 1,900 tested, 66% active; AID 588350;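 active = mean activation above the mean of solvent-only control wells plus 3 SD, cut at about 22% in these data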;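 note: counterscreen of GAA850 promoter hits where activity marks nonselective or luminescence artifacts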
FXN GAA850 conf: GAA850 FXN promoter activation confirmation. HEK293 lucGAA850 FXN promoter luciferase reporter, 24 h; 100% = activation by SAHA. activation, % at 6 µM. shares compounds with FXN GAA850 act. 1,900 tested, 86% active. AID 588351;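 active = mean activation above a set limit taken from the primary screen, cut at about 8% in these data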;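 note: 0% = DMSO wells and 100% = 10 µM SAHA wells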
* = called active by the depositor; x = not tested or not shown.

SMILES	FXN GAA850 act	APJ antagonist	CXCR6 block	CCR6 antagonist	APJ agonist	EBI2 antag	GAA30 counter	FXN GAA850 conf
CCOC(=O)CN1C(=O)S/C(=C/C=C/c2ccc(N(C)C)cc2)C1=O	8.0*	13.0	16.3	33.4	-6.7	15.6	77.6*	33.8*
CN(C)S(=O)(=O)c1cc(NC(=O)CSc2nn(-c3ccc(Cl)cc3)c(=S)s2)ccc1Cl	10.6*	4.0	-10.5	4.9	-1.8	23.4	14.2	9.1*
COc1cccc(C(=O)N2CCN(C(=O)Cc3ccccc3)CC2)c1	0.4	-3.2	-7.2	-4.3	-2.0	-6.7	x	x
COc1ccc(S(=O)(=O)Oc2ccccc2C(N)=O)cc1	0.2	23.2	7.8	9.6	-6.1	-12.5	x	x
Nc1nc(Nc2ccccc2)sc1C(=O)c1ccccc1	21.8*	24.3	-1.7	18.9	0.1	18.5	102.4*	107.3*
COc1ccc(CN2C(=O)CNC2=S)cc1	0.4	7.9	-7.7	11.7	-1.0	-4.0	x	x
COC(=O)[C@]12CCCCC=C1N(Cc1ccco1)C(=O)[C@H](CC(=O)NCCCN1CCCC1=O)C2	x	x	3.8	x	x	-13.7	x	x
COc1ccc(-c2cc(C(F)(F)F)nc(S(=O)(=O)CCCC(=O)Nc3cc(C)on3)n2)cc1OC	10.3*	x	8.0	11.0	x	15.8	57.9*	82.6*
Cc1ccc(N=Nc2c(O)n(CN3CCOCC3)c3ccccc23)cc1	7.7*	11.2	7.1	7.3	-6.3	19.8	135.0*	50.2*
CCCCN1C(=O)/C(=C/C=C2/CC(C)(C)CN2C)SC1=S	8.6*	25.6	22.3	43.3	-3.9	13.3	95.3*	32.7*
COC(=O)c1ccc(CSc2nc3ccccc3c(=O)n2-c2ccccc2)o1	15.6*	-11.9	22.8	16.0	-5.2	19.1	20.5	12.4*
CC(=O)N/C(=C\c1ccccc1)C(=O)OCC(=O)NC(C)C12CC3CC(CC(C3)C1)C2 (centres undefined)	12.8*	-6.3	-6.3	9.9	-1.1	7.9	29.7*	12.9*
CC(C)NC(=O)N(C)C[C@H]1Oc2c(cccc2N(C)C)C(=O)N([C@H](C)CO)C[C@@H]1C	-0.3	1.2	-4.9	6.8	-4.8	-2.8	x	x
COc1cc(/C=C2\SC(=Nc3ccccc3)N(CCc3c[nH]c4ccccc34)C2=O)ccc1OC(C)C(=O)O (centres undefined)	-0.1	-6.0	9.6	13.2	0.2	22.6	x	x
COc1ccc(N2C(=O)N3[C@H](c4ccc(Cl)cc4)[C@@H]4C(=O)N(C5CCCCC5)C(=O)[C@@H]4[C@]3(C)C2=O)cc1	13.5*	-3.6	-8.4	-4.0	10.8	3.8	9.1	5.4
CCc1nnc(NC(=O)CCNC(=O)c2ccco2)s1	2.0	-8.6	1.7	-3.5	0.4	6.9	x	x
Cc1ccc(NC(=O)C2CCCN(C(=O)Nc3ccc(F)cc3)C2)cc1 (centres undefined)	-3.1	11.7	-10.0	25.0	-0.3	-0.4	x	x
FC(F)C(F)(F)Oc1cccc(Nc2nccn3c(-c4ccc5ccccc5c4)cnc23)c1	-0.1	x	0.6	x	x	24.4	x	x
COc1ccc(CCN(C)C(=O)c2ccc(S(=O)(=O)Nc3ccccc3C)cc2)cc1OC	x	8.9	x	-1.1	-2.1	x	x	x
COC(=O)c1sc(N2C(=O)C(O)=C(C(=O)c3ccc(C)o3)C2c2ccc([N+](=O)[O-])cc2)nc1C (centres undefined)	0.3	17.9	11.5	16.6	-8.6	-5.3	x	x
NC(CCc1ccccc1)c1csc(NC(=O)Nc2cccc(C(F)(F)F)c2)n1 (centres undefined)	2.4	x	-16.7	x	x	6.3	x	x
COc1cc(OC)cc(-c2noc(-c3csc([C@@H]4O[C@H](CO)[C@H](O)[C@H](O)[C@H]4O)n3)n2)c1	1.5	x	4.7	x	x	-17.4	x	x
NS(=O)(=O)c1ccc(CCNC(=O)CCNC(=O)c2ccco2)cc1	-1.3	2.2	2.4	6.5	-0.2	4.6	x	x
COc1ccc(C)c2sc(N3CCCC3)nc12	-0.7	-6.6	-2.1	-11.9	-4.2	-3.6	x	x
CC1CCN(c2ccc(NC(=O)c3ccc([N+](=O)[O-])o3)cc2)CC1	10.5*	-148.2	-3.3	17.9	14.7	-3.7	79.9*	62.6*
SMILES	FXN GAA850 act	APJ antagonist	CXCR6 block	CCR6 antagonist	APJ agonist	EBI2 antag	GAA30 counter	FXN GAA850 conf
COc1ccc(-c2nnc(SCC(=O)NC(=O)Cc3ccccc3)n2C)cc1	-0.4	-0.6	1.4	-0.6	-0.5	-0.6	x	x
CN(CC(=O)Nc1ccc(F)cc1)C(=O)CN1C(=O)NC(CCc2ccccc2)C1=O (centres undefined)	0.8	x	-0.9	x	x	-0.5	x	x
O=C(COc1ccccc1)NNc1nc2c(F)cc(F)cc2s1	-1.0	-14.6	-7.2	4.2	-0.9	2.7	x	x
COc1cc(-c2cc(NC(C)=O)c3ncc(-c4ccc(C(C)=O)cc4)n3c2)cc(OC)c1OC	0.3	x	-0.1	x	x	-2.9	x	x
C(=C\c1nc(-c2cccnc2)no1)/c1ccccc1	8.7*	13.8	-6.9	1.6	-1.8	3.5	123.9*	42.6*
CC(NC(=O)CSC(=S)N(C)C)C12CC3CC(CC(C3)C1)C2 (centres undefined)	9.4*	x	7.8	4.9	x	4.5	31.4*	14.5*
CC[C@@H]1CC2=C(C(=O)OC(C)(C)O2)[C@@H](c2ccc(Cl)cc2)O1	x	x	0.4	x	x	6.6	x	x
S=C(NC12CC3CC(CC(C3)C1)C2)N1CCCC1	9.4*	-3.8	-5.6	4.9	-2.6	-12.6	26.6*	10.8*
CN(C)CCNc1ccc2ncn3c4ccc(O)cc4c(=O)c1c23	8.4*	x	-2.5	13.1	x	-8.9	-41.6	25.6*
Cc1cc(C)cc(N2CC(C)Cn3c2nc2c3c(=O)[nH]c(=O)n2C)c1 (centres undefined)	-1.4	22.9	3.2	-0.5	-4.0	-1.2	x	x
C[C@H]1c2cccc(O)c2C(O)=C2C(=O)[C@]3(O)C(O)=C(C(N)=O)C(=O)[C@@H](N(C)C)C3[C@@H](O)C21 (some centres undefined)	16.0*	-1.7	-7.3	4.3	-2.1	-0.1	18.2	4.7
CCCCNC(=S)N(CCO)Cc1cc2cc3c(cc2[nH]c1=O)OCCO3	1.4	14.5	0.9	6.7	-1.4	-2.8	x	x

Assay outcomes (PubChem)
